Results on one molecule are retold here after ChEMBL document CHEMBL2176900, “Design and synthesis of a novel series of bicyclic heterocycles as potent γ-secretase modulators” (J Med Chem, 2012).

Structures are written as SMILES. Activity calls are given as the source filed them. No cut-off for these calls is given here.

Data set [1] can be described thus: Plasma concentration in beagle dog at 20 mg/kg, po at 24 hrs. The data set is classed as ADME, organism-based, Canis lupus familiaris. On the set-up: dose 20 mg/kg, route oral.
The nature of data set [2]: Drug uptake in CD1 mouse brain at 10 mg/kg, po at 4 hrs by LC-MS/MS analysis. It is filed as ADME, organism-based. The conditions noted are these: read-out: Drug uptake. On the set-up: dose 10 mg/kg, route oral. A digest of the protocol: (§1)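 Overnight-fasted male CD1 mice received one oral dose (10 or 30 mg/kg) in 20% Captisol. After sacrifice, the left brain hemisphere was stored at −18 °C. Compound level was quantified by a qualified LC-MS/MS method, alongside EDTA plasma spun at 1900g, 4 °C. n = 4 per time point.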

In a further data set the test system is Mus musculus. The experiment in a line: Inhibition of gamma-secretase in CD1 mouse assessed as total amyloid beta level in brain at 10 mg/kg, po at 4 hrs by ELISA relative to control. The data set is classed as functional. The arrangement: scale not given: the % may be the effect or the level left. The procedure, abridged: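 Fasted male CD1 SPF mice were dosed orally at 10 or 30 mg/kg in 20% Captisol. Right hemisphere was homogenized in 0.4% DEA/50 mM NaCl and the high-speed supernatant neutralized. Aβtotal ELISA used N-terminal JRF/rAβ/2 capture, biotinylated 4G8 and streptavidin-peroxidase, then a fluorogenic substrate (ex 320/em 420 nm). Standards spanned 10000–0.3 pg/mL. Values are % change vs T = 0 h, n = 4.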
On the technique in general: ELISA stands for enzyme-linked immunosorbent assay.

A short description of data set [3]: Inhibition of notch processing up to 10 uM.
Data set [4] deals with Gamma-secretase (Homo sapiens) (UniProt Q96BI3+Q9NZ42+Q8WW43+P49768+Q92542+P49810). The experiment in a line: Inhibition of gamma-secretase in human SK-N-BE(2) cells expressing wild type APP 695 assessed as reduction in total amyloid beta level up to 10 uM after overnight incubation by sandwich immunoassay. The data set is classed as cell-based. The procedure, abridged:
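SK-N-BE(2) cells with wild-type APP695 were plated at 10⁴ cells/well in supplemented Ultraculture with test compound at several concentrations. They were incubated overnight at 37 °C, 5% CO₂. Supernatant Aβtotal was measured by AlphaLisa sandwich immunoassay (JRF/AβN/25 capture, biotinylated 4G8). Data are % of the maximum Aβtotal seen without compound.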

The next data set relates to Liver microsomes. The experiment in a line: Drug metabolism in human liver microsome assessed as reactive metabolite formation by gultathione-trapping assay. The data set is classed as ADME.
For another data set, the system named is Brain. Kind of data set: Drug uptake in CD1 mouse brain at 10 mg/kg, po at 48 hrs by LC-MS/MS analysis. The data set is classed as ADME, organism-based. On the set-up: dose 10 mg/kg, route oral. The conditions noted are these: in vivo, BLD = below limit of detection. The procedure, abridged:
as §1

The next data set concerns Canis familiaris. Kind of data set: Antialzheimer activity in beagle dog assessed as amyloid beta 40 level in cerebrospinal fluid at 20 mg/kg, po at 8 hrs by ELISA relative to control.

Take `COc1nc(Nc2cccc3c2nc(-c2ccc(F)cc2)n3C)ccc1-n1cnc(C)c1`: in data set [1], the concentration at 24 h worked out at 40 nM. In addition, in data set [2], the concentration at 4 h came out at 2800 nM. Besides, the figures for the Activity in the data set with Mus musculus and in the data set with Canis familiaris were 94% and 64%, respectively. For the same molecule, the inhibition entry in data set [3] and in data set [4] was “inactive” in each case. For the same molecule, the Drug metabolism entry with Liver microsomes is listed as “Not Active”. Moreover, the Drug uptake result with Brain is “BLD”.
